Reference: ChEMBL document CHEMBL4706727, “Discovery of 2,4-1H-Imidazole Carboxamides as Potent and Selective TAK1 Inhibitors” (ACS Med Chem Lett, 2021)
pIC50, pKd: −log10 of the molar value. ≈ marks a conversion by molar mass, not a printed value.

Legend:
TAK1/TAB1 = TAK1/TAB1 (Homo sapiens, UniProt O43318); assay: Inhibition of recombinant human full-length His-tagged TAK1-TAB1 fusion protein (437 to 504 residues) expressed in baculovirus expression system using fluorescein-MAP2K1 as substrate preincubated for 30 mins followed by substrate addition and measured after 60 mins in presence of ATP by lanthascreen TR-FRET assay
[1] = target: T1, Mitogen-activated protein kinase kinase kinase 7 (Homo sapiens, UniProt O43318); assay: Binding affinity to wild-type human partial length TAK1 (M1 to Q303 residues) expressed in mammalian expression system by Kinomescan method
T1 sequence (O43318 whole entry): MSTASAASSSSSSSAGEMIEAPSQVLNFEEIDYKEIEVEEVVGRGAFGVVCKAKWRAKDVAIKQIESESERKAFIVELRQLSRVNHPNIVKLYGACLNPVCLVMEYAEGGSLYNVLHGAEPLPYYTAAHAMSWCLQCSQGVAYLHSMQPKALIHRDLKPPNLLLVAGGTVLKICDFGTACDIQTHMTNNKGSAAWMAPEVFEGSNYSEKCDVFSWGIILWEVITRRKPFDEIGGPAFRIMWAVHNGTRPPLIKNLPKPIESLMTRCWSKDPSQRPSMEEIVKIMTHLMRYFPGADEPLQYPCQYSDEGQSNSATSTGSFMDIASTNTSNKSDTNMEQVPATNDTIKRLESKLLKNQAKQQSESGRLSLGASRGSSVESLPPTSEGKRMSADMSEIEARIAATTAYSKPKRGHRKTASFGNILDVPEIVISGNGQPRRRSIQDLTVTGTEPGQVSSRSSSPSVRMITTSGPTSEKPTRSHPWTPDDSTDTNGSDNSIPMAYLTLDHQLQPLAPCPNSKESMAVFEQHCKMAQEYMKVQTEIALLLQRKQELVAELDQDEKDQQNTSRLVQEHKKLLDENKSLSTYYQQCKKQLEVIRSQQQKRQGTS
Outline: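 Dissociation constant for TAK1 binding measured on the KdELECT platform.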

[2] = Aqueous solubility of compound in pH 7.4 PBS buffer measured after 24 hrs by HPLC-UV analysis; type: physicochemical
[3] = Half life in human liver S9 fraction at 1 uM measured up to 60 mins in presence of NADPH by LC-MS analysis; type: ADME, subcellular
[4] = Half life in CD-1 mouse liver S9 fraction at 1 uM measured up to 60 mins in presence of NADPH by LC-MS analysis; type: ADME, subcellular
[5] = Half life in rat liver S9 fraction at 1 uM measured up to 60 mins in presence of NADPH by LC-MS analysis; type: ADME, subcellular
[6] = Apparent permeability across apical to basolateral side in human Caco-2 cells at 2 uM after 2 hrs by LC/MS-MS analysis; type: ADME, cell-based
[7] = Apparent permeability across basolateral to apical side in human Caco-2 cells at 2 uM after 2 hrs by LC/MS-MS analysis; type: ADME, cell-based
[8] = Efflux ratio of apparent permeability across basolateral to apical side over apical to basolateral side in human Caco-2 cells at 2 uM after 2 hrs by LC/MS-MS analysis; type: ADME, cell-based
[9] = tested on: Tyrosine-protein kinase ABL1 (Homo sapiens), P00519 [H396P]; assay: Inhibition of human ABL1 H396P mutant (S229 to K512 residues) expressed in mammalian expression system at 10 uM by kinomescan method relative to control
Outline: (§1)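 Single-concentration screen at 10 μM across a 468-kinase KINOMEscan panel (453 human, 403 wild-type kinases). Binding to each kinase was read out as percent inhibition relative to control, with >65% taken as the inhibition cutoff.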

[10] = target: Eukaryotic translation initiation factor 2-alpha kinase 1 (Homo sapiens) (UniProt Q9BQI3); assay: Inhibition of wild-type human partial length EIF2AK1 (Q147 to E603 residues) expressed in mammalian expression system at 10 uM by Kinomescan method relative to control; outline: as §1
[11] = target: Activated CDC42 kinase 1 (Homo sapiens) (UniProt Q07912); assay: Inhibition of wild-type human partial length TNK2 (S159 to D474 residues) expressed in bacterial expression system at 10 uM by Kinomescan method relative to control; outline: as §1
[12] = target: Serine/threonine-protein kinase 32A (Homo sapiens) (UniProt Q8WU08); assay: Inhibition of wild-type human full-length YANK1 (M1 to L396 residues) expressed in mammalian expression system at 10 uM by Kinomescan method relative to control; outline: as §1
[13] = target: T2, Phosphatidylinositol 4,5-bisphosphate 3-kinase catalytic subunit delta isoform (Homo sapiens) (UniProt O00329); assay: Inhibition of wild-type human partial length PIK3CD (R108 to Q1044 residues) expressed in mammalian expression system at 10 uM by Kinomescan method relative to control; conditions: dose 1.0 µM, in the assay text read “at 1 uM” for “at 10 uM”
T2 sequence (whole entry): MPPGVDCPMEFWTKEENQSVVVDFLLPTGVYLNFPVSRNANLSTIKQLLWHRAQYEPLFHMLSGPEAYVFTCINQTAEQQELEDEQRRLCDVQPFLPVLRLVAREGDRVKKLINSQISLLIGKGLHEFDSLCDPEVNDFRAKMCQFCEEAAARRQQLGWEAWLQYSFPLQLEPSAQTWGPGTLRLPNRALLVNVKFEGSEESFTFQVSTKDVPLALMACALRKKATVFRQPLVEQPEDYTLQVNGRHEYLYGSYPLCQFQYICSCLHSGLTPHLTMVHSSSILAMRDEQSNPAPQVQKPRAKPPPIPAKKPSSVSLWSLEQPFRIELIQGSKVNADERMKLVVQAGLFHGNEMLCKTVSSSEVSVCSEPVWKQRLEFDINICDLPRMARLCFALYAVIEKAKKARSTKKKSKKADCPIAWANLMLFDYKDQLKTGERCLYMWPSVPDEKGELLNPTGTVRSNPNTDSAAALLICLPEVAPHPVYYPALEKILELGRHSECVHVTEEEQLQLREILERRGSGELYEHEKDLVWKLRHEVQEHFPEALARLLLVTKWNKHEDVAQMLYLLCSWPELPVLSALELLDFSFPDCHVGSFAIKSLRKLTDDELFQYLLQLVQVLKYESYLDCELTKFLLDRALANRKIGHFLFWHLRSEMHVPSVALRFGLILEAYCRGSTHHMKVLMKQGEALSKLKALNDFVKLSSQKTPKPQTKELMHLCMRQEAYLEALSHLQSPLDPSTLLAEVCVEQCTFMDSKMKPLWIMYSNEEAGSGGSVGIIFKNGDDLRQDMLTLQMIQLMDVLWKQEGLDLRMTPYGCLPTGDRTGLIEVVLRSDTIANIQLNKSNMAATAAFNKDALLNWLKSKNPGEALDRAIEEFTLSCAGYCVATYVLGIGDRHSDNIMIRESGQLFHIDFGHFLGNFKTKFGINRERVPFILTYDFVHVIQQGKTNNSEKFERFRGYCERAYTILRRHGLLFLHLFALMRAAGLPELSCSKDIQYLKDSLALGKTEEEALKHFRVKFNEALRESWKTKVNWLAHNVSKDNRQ

[14] = target: Phosphatidylinositol 4-phosphate 5-kinase type-1 gamma (Homo sapiens) (UniProt O60331); assay: Inhibition wild type human partial length PIP5K1C (M1 to T668 residues) expressed in mammalian expression system at 10 uM by Kinomescan method relative to control; conditions: dose 1.0 µM, in the assay text read “at 1 uM” for “at 10 uM”
Phosphatidylinositol 4-phosphate 5-kinase type-1 gamma (Homo sapiens), sequence (O60331 whole entry, the tested form may be a part): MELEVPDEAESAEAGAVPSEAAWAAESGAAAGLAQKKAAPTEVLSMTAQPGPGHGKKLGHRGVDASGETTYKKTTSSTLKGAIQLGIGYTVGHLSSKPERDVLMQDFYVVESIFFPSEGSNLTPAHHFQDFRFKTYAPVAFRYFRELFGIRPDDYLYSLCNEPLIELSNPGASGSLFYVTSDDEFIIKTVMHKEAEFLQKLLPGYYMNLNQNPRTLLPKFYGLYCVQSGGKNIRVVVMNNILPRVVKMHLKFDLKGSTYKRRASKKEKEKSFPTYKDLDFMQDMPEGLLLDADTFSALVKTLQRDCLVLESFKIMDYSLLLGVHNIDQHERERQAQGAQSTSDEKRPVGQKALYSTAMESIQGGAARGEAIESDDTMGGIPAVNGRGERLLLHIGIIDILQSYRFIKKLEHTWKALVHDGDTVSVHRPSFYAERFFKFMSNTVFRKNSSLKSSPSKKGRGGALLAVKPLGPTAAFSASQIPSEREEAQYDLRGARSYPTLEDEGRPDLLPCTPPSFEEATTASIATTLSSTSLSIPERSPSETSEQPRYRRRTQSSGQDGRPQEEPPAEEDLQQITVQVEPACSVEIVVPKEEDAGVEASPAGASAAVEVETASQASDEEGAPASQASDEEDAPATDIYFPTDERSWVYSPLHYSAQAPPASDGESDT

TAK1/TAB1, sequence (Q15750 whole entry, one chain of several, the tested form may be a part): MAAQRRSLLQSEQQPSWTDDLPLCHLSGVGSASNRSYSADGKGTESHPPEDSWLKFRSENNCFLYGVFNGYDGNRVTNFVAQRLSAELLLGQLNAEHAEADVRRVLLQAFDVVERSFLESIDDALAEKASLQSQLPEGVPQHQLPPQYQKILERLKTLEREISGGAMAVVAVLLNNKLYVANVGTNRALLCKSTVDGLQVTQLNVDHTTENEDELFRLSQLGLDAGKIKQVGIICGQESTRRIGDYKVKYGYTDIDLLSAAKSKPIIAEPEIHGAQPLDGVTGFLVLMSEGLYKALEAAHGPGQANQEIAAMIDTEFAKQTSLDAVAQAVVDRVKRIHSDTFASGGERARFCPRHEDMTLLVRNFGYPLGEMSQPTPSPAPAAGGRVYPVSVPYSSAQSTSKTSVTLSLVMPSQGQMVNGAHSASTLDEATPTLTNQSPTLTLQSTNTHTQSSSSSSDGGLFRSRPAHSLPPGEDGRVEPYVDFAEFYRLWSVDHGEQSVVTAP
Activated CDC42 kinase 1 (Homo sapiens), sequence (Q07912 whole entry, looked up, the tested form may be a part): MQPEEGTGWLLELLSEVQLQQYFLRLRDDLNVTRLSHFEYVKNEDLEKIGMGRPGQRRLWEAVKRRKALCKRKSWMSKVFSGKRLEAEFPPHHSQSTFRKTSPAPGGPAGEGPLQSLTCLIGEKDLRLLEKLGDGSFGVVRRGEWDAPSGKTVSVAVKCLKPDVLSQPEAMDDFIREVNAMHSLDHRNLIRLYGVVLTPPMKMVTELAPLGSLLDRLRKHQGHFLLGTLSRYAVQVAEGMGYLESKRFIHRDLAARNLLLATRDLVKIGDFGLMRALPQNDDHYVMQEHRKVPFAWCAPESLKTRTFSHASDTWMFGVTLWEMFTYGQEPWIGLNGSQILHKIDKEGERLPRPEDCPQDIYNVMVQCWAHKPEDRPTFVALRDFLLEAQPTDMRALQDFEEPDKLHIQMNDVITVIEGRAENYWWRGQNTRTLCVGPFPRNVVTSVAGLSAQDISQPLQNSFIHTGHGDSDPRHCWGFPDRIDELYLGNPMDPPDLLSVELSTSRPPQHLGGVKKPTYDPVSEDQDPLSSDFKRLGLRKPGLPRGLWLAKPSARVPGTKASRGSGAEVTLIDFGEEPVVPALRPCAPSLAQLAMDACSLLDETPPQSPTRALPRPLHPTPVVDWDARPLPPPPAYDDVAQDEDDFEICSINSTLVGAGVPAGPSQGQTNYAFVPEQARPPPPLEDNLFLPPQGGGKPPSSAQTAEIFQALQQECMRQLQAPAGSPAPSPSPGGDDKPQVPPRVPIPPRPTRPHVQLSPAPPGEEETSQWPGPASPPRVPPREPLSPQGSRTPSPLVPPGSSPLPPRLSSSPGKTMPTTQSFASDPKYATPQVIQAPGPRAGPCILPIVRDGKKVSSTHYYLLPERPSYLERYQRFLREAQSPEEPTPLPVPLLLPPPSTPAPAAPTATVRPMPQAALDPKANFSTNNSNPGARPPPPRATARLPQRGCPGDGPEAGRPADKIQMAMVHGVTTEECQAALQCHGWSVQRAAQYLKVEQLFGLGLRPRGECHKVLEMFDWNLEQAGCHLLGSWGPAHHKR
Serine/threonine-protein kinase 32A (Homo sapiens), sequence (Q8WU08 whole entry, the tested form may be a part, canonical isoform): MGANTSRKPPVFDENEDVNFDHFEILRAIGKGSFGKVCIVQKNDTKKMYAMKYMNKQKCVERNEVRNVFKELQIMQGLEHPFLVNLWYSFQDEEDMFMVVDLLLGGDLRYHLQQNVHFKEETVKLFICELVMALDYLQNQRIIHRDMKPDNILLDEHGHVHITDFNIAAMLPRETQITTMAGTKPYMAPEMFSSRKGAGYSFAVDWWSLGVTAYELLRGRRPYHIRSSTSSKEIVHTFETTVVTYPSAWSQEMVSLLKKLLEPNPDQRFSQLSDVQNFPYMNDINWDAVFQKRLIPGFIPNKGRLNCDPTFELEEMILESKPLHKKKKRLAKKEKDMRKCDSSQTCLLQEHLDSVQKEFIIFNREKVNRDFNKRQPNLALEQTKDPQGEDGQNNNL
Eukaryotic translation initiation factor 2-alpha kinase 1 (Homo sapiens), sequence (Q9BQI3 whole entry, the tested form may be a part): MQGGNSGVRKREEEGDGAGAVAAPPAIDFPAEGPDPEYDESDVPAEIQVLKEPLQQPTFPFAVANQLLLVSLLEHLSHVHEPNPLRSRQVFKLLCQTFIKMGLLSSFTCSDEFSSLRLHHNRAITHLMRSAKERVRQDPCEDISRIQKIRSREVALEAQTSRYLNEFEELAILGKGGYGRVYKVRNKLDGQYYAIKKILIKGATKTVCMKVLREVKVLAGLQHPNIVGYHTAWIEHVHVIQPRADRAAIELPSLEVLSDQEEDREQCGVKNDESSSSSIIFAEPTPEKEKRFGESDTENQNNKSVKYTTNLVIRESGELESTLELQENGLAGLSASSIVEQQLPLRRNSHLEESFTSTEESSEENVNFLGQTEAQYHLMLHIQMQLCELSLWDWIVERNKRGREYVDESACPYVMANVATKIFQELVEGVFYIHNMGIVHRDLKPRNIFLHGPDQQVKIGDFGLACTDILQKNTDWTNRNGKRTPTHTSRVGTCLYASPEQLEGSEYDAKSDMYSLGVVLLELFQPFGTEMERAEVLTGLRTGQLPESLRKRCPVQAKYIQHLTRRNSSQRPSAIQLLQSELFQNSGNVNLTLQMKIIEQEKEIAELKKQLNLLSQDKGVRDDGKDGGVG

| pIC50 (TAK1/TAB1) | also measured | SMILES |
| --- | --- | --- |
| 5.47 |  | CNC(=O)CN(Cc1cccc2c1OCCCO2)C(=O)c1c[nH]c(C(=O)N2CCCC2)c1 |
| < 5.00 |  | CNC(=O)C(C(C)C)N(Cc1ccccc1OC(F)F)C(=O)c1c[nH]c(C(=O)N2CCCC2)n1 (centres undefined) |
| 5.59 |  | CCOc1ccccc1CN(CC(=O)NC)C(=O)c1c[nH]c(C(=O)N2CCCC2)c1 |
| 6.00 |  | CCC(C(=O)NC)N(Cc1ccccc1OC(F)F)C(=O)c1c[nH]c(C(=O)N2CCCC2)n1 (centres undefined) |
| < 5.00 |  | CNC(=O)CN(Cc1ccccc1OC(F)F)C(=O)c1c[nH]c(C(=O)N2CCC(NC(C)=O)C2)n1 (centres undefined) |
| 4.23 |  | CNC(=O)CN(Cc1ccccc1OC(F)F)C(=O)c1cc(C(=O)N2CCCC2)[nH]n1 |
| < 5.00 |  | CNC(=O)CN(Cc1cccc(OC(F)F)c1)C(=O)c1c[nH]c(C(=O)N2CCCC2)n1 |
| < 5.00 |  | CNC(=O)CN(Cc1ccc(OC)cc1OC(F)F)C(=O)c1c[nH]c(C(=O)N2CCCC2)n1 |
| < 5.00 |  | CNC(=O)CN(Cc1cc(Cl)ccc1OC(F)F)C(=O)c1c[nH]c(C(=O)N2CCCC2)n1 |
| 5.49 |  | O=C(c1c[nH]c(C(=O)N2CCCC2)c1)N(Cc1ncco1)Cc1ccccc1OC(F)F |
| < 5.00 |  | CNC(=O)CN(Cc1ccccc1)C(=O)c1c[nH]c(C(=O)N2CCCC2)n1 |
| 5.77 |  | CC(C)NC(=O)CN(Cc1ccccc1OC(F)F)C(=O)c1c[nH]c(C(=O)N2CCCC2)c1 |
|  | pKd [1]: 7.26; solubility at 24 h [2]: 30 µM (≈ 13.1 µg/mL); half-life at 1 µM [3]: > 2 h; half-life at 1 µM [4]: > 2 h; half-life at 1 µM [5]: > 2 h; Papp A→B at 2 h, 2 µM [6]: 1 ×10⁻⁶ cm/s; Papp B→A at 2 h, 2 µM [7]: 20 ×10⁻⁶ cm/s; efflux ratio at 2 h, 2 µM [8]: 20; inhibition [9]: > 65%; inhibition [10]: > 65%; inhibition [11]: > 65%; inhibition [12]: > 65% | CNC(=O)CN(Cc1ccccc1OC(F)F)C(=O)c1c[nH]c(C(=O)N2CCCC2)n1 |
| 5.35 |  | CNC(=O)[C@H](C)N(Cc1ccccc1OC(F)F)C(=O)c1c[nH]c(C(=O)N2CCCC2)n1 |
| 5.74 |  | CNC(=O)CN(Cc1cccc2[nH]ccc12)C(=O)c1c[nH]c(C(=O)N2CCCC2)c1 |
| < 5.00 |  | CNC(=O)CN(Cc1c(Cl)cccc1OC(F)F)C(=O)c1c[nH]c(C(=O)N2CCCC2)n1 |
| 8.30 | inhibition [13]: > 65%; inhibition [14]: > 65% | CNC(=O)CN(Cc1ccccc1OC(F)F)C(=O)c1c[nH]c(C(=O)N2Cc3ccc(C(N)=O)cc3C2)n1 |
| 5.59 |  | CNC(=O)CN(Cc1ccccc1OC(F)F)C(=O)c1c[nH]c(C(=O)N2CCC2)n1 |
| 5.54 |  | CNC(=O)CN(Cc1ccccc1OC(F)F)C(=O)c1c[nH]c(C(=O)N2CCCCCC2)n1 |
| < 4.00 |  | CCNC(=O)c1cc(C(=O)N(CC(=O)NC)Cc2ccccc2OC(F)F)c[nH]1 |
| 8.00 |  | Nc1ncc(-c2cnn([C@H]3CC[C@H](O)CC3)c2)c2c(Cl)c(-c3cccc4nnsc34)oc12 |
